Experimental data from ChEMBL document CHEMBL1154352, “Toll-like receptor 7 selective synthetic oligoribonucleotide agonists: synthesis and structure-activity relationship studies” (J Med Chem, 2009).
The source made the active and inactive calls. The calls are words filed in the database; no cut-off is given here.

Key:
[1] = molecular target: Toll-like receptor 3 (Homo sapiens) (UniProt O15455); test: Activation of human TLR3 expressed in HEK293 assessed as induction of NF-kappaB activity reporter gene assay; type: cell-based
Sequence of Toll-like receptor 3 (Homo sapiens) (O15455 whole entry): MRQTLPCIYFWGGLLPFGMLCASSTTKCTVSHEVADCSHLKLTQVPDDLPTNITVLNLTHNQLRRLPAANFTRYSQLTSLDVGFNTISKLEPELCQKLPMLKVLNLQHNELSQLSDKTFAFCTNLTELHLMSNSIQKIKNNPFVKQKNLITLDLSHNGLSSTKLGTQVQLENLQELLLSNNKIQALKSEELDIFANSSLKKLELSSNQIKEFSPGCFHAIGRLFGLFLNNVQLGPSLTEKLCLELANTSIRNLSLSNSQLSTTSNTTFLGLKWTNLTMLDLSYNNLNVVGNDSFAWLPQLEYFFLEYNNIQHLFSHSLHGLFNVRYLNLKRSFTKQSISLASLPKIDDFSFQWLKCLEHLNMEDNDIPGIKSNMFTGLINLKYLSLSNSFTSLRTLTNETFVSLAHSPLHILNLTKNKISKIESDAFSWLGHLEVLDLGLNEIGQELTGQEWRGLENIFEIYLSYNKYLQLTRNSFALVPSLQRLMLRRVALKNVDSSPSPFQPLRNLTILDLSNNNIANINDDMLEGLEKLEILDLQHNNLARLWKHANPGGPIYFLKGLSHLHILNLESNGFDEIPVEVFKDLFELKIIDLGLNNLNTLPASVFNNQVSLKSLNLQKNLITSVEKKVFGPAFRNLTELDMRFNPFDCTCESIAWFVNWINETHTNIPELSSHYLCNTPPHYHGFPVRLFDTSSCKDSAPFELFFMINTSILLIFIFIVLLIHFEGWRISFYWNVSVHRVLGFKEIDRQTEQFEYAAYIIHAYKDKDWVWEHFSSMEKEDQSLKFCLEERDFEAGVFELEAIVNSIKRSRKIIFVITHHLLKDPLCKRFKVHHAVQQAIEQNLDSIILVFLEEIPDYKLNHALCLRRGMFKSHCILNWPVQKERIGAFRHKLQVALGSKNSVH

[2] = molecular target: T1, Toll-like receptor 9 (Mus musculus) (UniProt Q9EQU3); test: Activation of mouse TLR9 expressed in HEK293 assessed as induction of NF-kappaB activity reporter gene assay; type: cell-based
T1 sequence (whole entry): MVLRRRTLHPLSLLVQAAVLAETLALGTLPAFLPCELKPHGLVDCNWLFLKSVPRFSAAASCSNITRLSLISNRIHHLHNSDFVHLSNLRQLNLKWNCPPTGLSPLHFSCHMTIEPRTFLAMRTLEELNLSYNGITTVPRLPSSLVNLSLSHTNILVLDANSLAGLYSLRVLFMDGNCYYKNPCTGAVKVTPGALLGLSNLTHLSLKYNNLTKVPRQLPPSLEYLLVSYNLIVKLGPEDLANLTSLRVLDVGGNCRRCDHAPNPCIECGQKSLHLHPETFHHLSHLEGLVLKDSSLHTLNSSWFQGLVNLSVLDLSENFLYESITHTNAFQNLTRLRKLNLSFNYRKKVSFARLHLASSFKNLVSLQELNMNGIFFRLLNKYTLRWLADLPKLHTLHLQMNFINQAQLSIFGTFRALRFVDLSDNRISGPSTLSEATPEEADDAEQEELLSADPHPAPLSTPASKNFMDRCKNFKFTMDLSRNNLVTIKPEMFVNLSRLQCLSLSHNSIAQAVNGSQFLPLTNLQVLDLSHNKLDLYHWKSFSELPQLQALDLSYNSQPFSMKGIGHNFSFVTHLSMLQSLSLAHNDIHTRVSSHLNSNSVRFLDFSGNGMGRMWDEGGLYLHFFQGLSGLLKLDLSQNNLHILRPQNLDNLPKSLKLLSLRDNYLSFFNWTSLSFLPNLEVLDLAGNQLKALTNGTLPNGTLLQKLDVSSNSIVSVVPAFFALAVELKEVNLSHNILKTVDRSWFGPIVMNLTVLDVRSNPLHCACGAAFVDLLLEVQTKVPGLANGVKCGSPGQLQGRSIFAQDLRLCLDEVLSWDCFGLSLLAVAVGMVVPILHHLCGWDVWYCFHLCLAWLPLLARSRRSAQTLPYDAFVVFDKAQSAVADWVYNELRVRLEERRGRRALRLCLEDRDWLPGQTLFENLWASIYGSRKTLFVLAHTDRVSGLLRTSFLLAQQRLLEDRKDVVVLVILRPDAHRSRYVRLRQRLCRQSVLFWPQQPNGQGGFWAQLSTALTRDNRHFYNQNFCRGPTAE

[3] = test system: Splenocyte; test: Immunomodulatory activity in C57BL/6 mouse splenocytes bearing TLR7 receptor assessed as IL12 release at 100 ug/ml after 24 hrs by ELISA; type: functional, cell-based
In short: (§1)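 C57BL/6 splenocytes in RPMI 1640 with 10% FBS, penicillin/streptomycin, 2 mM L-glutamine, plated at 5 × 10^6 cells/mL; compounds in PBS added, 37 °C for 24 h. Supernatant IL-12 and IL-6 by ELISA; representative of three independent experiments.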

[4] = molecular target: T2, Toll-like receptor 8 (Homo sapiens) (UniProt Q9NR97); test: Activation of human TLR8 expressed in HEK293XL assessed as fold induction of NF-kappaB activity at 50 ug/ml after 18 hrs by reporter gene assay relative to control
T2 sequence (whole entry): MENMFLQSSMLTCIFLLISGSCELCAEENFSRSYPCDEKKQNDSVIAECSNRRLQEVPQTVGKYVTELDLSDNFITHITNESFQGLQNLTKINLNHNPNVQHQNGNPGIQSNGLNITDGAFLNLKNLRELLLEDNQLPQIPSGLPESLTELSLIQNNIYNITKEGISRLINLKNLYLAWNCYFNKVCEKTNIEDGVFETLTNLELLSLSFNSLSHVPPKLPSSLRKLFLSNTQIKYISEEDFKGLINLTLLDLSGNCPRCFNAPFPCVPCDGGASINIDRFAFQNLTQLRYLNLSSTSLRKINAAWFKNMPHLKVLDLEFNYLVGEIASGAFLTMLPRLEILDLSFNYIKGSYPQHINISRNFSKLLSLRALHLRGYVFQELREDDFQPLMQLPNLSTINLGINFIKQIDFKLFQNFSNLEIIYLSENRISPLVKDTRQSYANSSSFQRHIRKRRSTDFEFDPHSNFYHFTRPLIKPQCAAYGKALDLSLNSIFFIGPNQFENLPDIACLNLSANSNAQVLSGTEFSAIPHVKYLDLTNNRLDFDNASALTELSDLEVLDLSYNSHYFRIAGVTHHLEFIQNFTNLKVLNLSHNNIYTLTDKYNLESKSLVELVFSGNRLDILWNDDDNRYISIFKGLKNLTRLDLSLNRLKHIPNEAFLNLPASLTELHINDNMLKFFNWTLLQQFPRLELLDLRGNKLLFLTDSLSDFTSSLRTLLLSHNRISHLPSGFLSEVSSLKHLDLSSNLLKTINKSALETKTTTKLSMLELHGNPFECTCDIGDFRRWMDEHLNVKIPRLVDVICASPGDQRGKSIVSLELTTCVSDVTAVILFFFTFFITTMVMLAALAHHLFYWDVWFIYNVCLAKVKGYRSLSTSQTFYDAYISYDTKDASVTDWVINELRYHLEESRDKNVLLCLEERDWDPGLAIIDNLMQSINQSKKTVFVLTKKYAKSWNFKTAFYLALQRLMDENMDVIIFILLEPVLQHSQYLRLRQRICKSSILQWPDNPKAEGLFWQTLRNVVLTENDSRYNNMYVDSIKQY
In short: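 HEK293 cells stably expressing human TLR7 or TLR8, transiently transfected with SEAP reporter plasmid; medium replaced, SIMRA compounds added, 18 h incubation. Supernatant SEAP measured by QuantiBlue; expressed as fold increase in NF-κB activity over PBS control. Tabulated data at 50 μg/mL, representative of three independent experiments.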

[5] = test system: Splenocyte; test: Immunomodulatory activity in C57BL/6 mouse splenocytes bearing TLR7 receptor assessed as IL6 release at 100 ug/ml after 24 hrs by ELISA; type: functional, cell-based; in short: as §1
[6] = Metabolic stability in human serum assessed as full length product remaining after 10 mins by HPLC; type: ADME, cell-free; conditions: read-out: Stability
In short: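 About 0.5 A260 units compound in 1% human serum in PBS, 37 °C; aliquot taken at 10 min, analysed by anion-exchange HPLC for percent intact full-length product.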

Activity [1]	Activity [2]	Activity [3]	fold change (FC) [4]	Activity [5]	remaining at 10 min [6] [%]	Structure (SMILES)
inactive	inactive	Active	0.7	Active	63	Nc1ccn([C@@H]2O[C@H](COP(=O)(S)O[C@H]3[C@@H](O)[C@H](n4ccc(N)nc4=O)O[C@@H]3COP(=O)(S)O[C@H]3[C@@H](O)[C@H](n4cnc5c(N)ncnc54)O[C@@H]3COP(=O)(S)O[C@H]3[C@@H](O)[C@H](n4ccc5c(=O)[nH]c(N)nc54)O[C@@H]3COP(=O)(S)O[C@H]3[C@@H](O)[C@H](n4ccc(=O)[nH]c4=O)O[C@@H]3COP(=O)(S)O[C@H]3[C@@H](O)[C@H](n4ccc(=O)[nH]c4=O)O[C@@H]3COP(=O)(S)O[C@H]3[C@@H](O)[C@H](n4ccc(N)nc4=O)O[C@@H]3COP(=O)(S)O[C@H]3[C@@H](O)[C@H](n4cnc5c(N)ncnc54)O[C@@H]3CO)[C@@H](OP(=O)(S)OC[C@H]3O[C@@H](n4ccc(=O)[nH]c4=O)[C@H](O)[C@@H]3OP(=O)(S)OC[C@H]3O[C@@H](n4ccc5c(=O)[nH]c(N)nc54)[C@H](O)[C@@H]3OP(=O)(S)OC[C@H]3O[C@@H](n4ccc(=O)[nH]c4=O)[C@H](O)[C@@H]3OP(=O)(S)OCC(O)COP(=O)(S)O[C@H]3[C@@H](O)[C@H](n4ccc(=O)[nH]c4=O)O[C@@H]3COP(=O)(S)O[C@H]3[C@@H](O)[C@H](n4ccc5c(=O)[nH]c(N)nc54)O[C@@H]3COP(=O)(S)O[C@H]3[C@@H](O)[C@H](n4ccc(=O)[nH]c4=O)O[C@@H]3COP(=O)(S)O[C@H]3[C@@H](O)[C@H](n4ccc(N)nc4=O)O[C@@H]3COP(=O)(S)O[C@H]3[C@@H](O)[C@H](n4ccc(N)nc4=O)O[C@@H]3COP(=O)(S)O[C@H]3[C@@H](O)[C@H](n4cnc5c(N)ncnc54)O[C@@H]3COP(=O)(S)O[C@H]3[C@@H](O)[C@H](n4ccc5c(=O)[nH]c(N)nc54)O[C@@H]3COP(=O)(S)O[C@H]3[C@@H](O)[C@H](n4ccc(=O)[nH]c4=O)O[C@@H]3COP(=O)(S)O[C@H]3[C@@H](O)[C@H](n4ccc(=O)[nH]c4=O)O[C@@H]3COP(=O)(S)O[C@H]3[C@@H](O)[C@H](n4ccc(N)nc4=O)O[C@@H]3COP(=O)(S)O[C@H]3[C@@H](O)[C@H](n4cnc5c(N)ncnc54)O[C@@H]3CO)[C@H]2O)c(=O)n1 (some centres not stated)
inactive	inactive	Active	4.6	Active	86	Nc1ccn([C@@H]2O[C@H](COP(=O)(S)O[C@H]3[C@@H](O)[C@H](n4cnc5c(N)ncnc54)O[C@@H]3COP(=O)(S)O[C@H]3[C@@H](O)[C@H](n4ccc5c(=O)[nH]c(N)nc54)O[C@@H]3COP(=O)(S)O[C@H]3[C@@H](O)[C@H](n4ccc(=O)[nH]c4=O)O[C@@H]3CO)[C@@H](OP(=O)(S)OC[C@H]3O[C@@H](n4ccc5c(=O)[nH]c(N)nc54)[C@H](O)[C@@H]3OP(=O)(S)OC[C@H]3O[C@@H](n4cnc5c(N)ncnc54)[C@H](O)[C@@H]3OC[C@H]3O[C@@H](n4ccc(=O)[nH]c4=O)[C@H](O)[C@@H]3OP(=O)(S)ON[C@H]3O[C@@H](n4ccc5c(=O)[nH]c(N)nc54)[C@H](O)[C@@H]3OP(=O)(S)OC[C@H]3O[C@@H](n4cnc5c(N)ncnc54)[C@H](O)[C@@H]3OP(=O)(S)OC[C@H]3O[C@@H](n4ccc(=O)[nH]c4=O)[C@H](O)[C@@H]3OP(=O)(S)OC[C@H]3O[C@@H](n4ccc(=O)[nH]c4=O)[C@H](O)[C@@H]3OP(=O)(S)OCC(O)COP(=O)(S)O[C@H]3[C@@H](O)[C@H](n4ccc(=O)[nH]c4=O)O[C@@H]3COP(=O)(S)O[C@H]3[C@@H](O)[C@H](n4ccc(=O)[nH]c4=O)O[C@@H]3COP(=O)(S)O[C@H]3[C@@H](O)[C@H](n4cnc5c(N)ncnc54)O[C@@H]3COP(=O)(S)O[C@H]3[C@@H](O)[C@H](n4ccc5c(=O)[nH]c(N)nc54)O[C@@H]3NOP(=O)(S)O[C@H]3[C@@H](O)[C@H](n4ccc(=O)[nH]c4=O)O[C@@H]3CO[C@H]3[C@@H](O)[C@H](n4cnc5c(N)ncnc54)O[C@@H]3COP(=O)(S)O[C@H]3[C@@H](O)[C@H](n4ccc5c(=O)[nH]c(N)nc54)O[C@@H]3COP(=O)(S)O[C@H]3[C@@H](O)[C@H](n4ccc(N)nc4=O)O[C@@H]3COP(=O)(S)O[C@H]3[C@@H](O)[C@H](n4cnc5c(N)ncnc54)O[C@@H]3COP(=O)(S)O[C@H]3[C@@H](O)[C@H](n4ccc5c(=O)[nH]c(N)nc54)O[C@@H]3COP(=O)(S)O[C@H]3[C@@H](O)[C@H](n4ccc(=O)[nH]c4=O)O[C@@H]3CO)[C@H]2O)c(=O)n1 (some centres not stated)
